According to ChEMBL document CHEMBL1134641, “Progress toward the development of a safe and effective agent for treating reentrant cardiac arrhythmias: synthesis and evaluation of ibutilide analogues with enhanced metabolic stability and diminished proarrhythmic potential” (2001):

How the values were obtained:
Canis familiaris [1] = organism: Canis familiaris; test: Atrial flutter cycle length (AFCLl) measured in canine just after inducing atrial flutter (AFL) termination by the compound; format: functional, Canis lupus familiaris, Heart
Canis familiaris [2] = test: Atrial effective refractory period (AERP) measured in canine just after inducing atrial flutter (AFL) termination by the compound at a dose of 2.4 uM/kg; format: functional, Canis lupus familiaris, Heart
Canis familiaris [3] = test: Atrial effective refractory period (AERP) measured in canine just after inducing atrial flutter (AFL) termination by the compound at a dose of 4.8 uM/kg; format: functional, Canis lupus familiaris, Heart
Canis familiaris [4] = test: QT interval measured in canine 24-h Infarction model at a single intravenous dose of 2.4 uM/kg; format: functional, Canis lupus familiaris
In short: (§1)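 Dogs 24 h after two-stage LAD ligation. Compound in saline given iv in sequential doses (cumulative 0.24, 0.72, 2.4 µmol/kg); saline controls then given a single 2.4 µmol/kg iv dose. HR, IVR, BP, QT, spontaneous arrhythmias/min, ERPs and MAPD90 measured at baseline and 15 min after each dose. Means ± SEM, paired t-test, p≤0.05.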

Canis familiaris [5] = test: QT interval measured in canine just after inducing atrial flutter (AFL) termination by the compound at a dose of 0.24 umol/kg; format: functional, Canis lupus familiaris, Heart
Canis familiaris [6] = test: QT interval measured in canine just after inducing atrial flutter (AFL) termination by the compound at a dose of 2.4 uM/kg; format: functional, Canis lupus familiaris, Heart
In short: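 Conscious, sling-restrained dogs with chronically implanted electrodes, studied after 2 weeks of recovery. Sustained AFL (>5 min) induced. Compound in saline given iv every 5 min to cumulative 0.024-12.0 µmol/kg. At AFL termination, HR, QT (paced cycle length 300 ms), AERP and VERP measured. Measurements then taken 3 min after each further dose. Significance p≤0.05 vs baseline.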

Canis familiaris [7] = test: Atrial effective refractory period (AERP) measured in canine just after inducing atrial flutter (AFL) termination by the compound at a dose of 0.24 umol/kg; format: functional, Canis lupus familiaris, Heart
Canis familiaris [8] = test: Heart Rate measured in canine just after inducing atrial flutter (AFL) termination by the compound at a dose of 7.2 uM/kg; format: functional, Canis lupus familiaris
Canis familiaris [9] = test: Heart rate measured in canine 24-h Infarction model at an cumulative intravenous dose of 2.4 uM/kg; format: functional, Canis lupus familiaris
In short: (§2)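 Male mongrel dogs (16-22 kg) with LAD permanently ligated in two stages; studied 24 h later. […] given IV in sequential doses to cumulative 0.24, 0.72, 2.4 µmol/kg. Saline controls (n=8) received vehicle, then a single IV 2.4 µmol/kg dose at the end. Measurements taken at baseline and 15 min after each dose. Means ± SEM, paired t-test, p ≤ 0.05.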

Canis familiaris [10] = test: Atrial MAPD90 measured in canine 24-h Infarction model at an cumulative intravenous dose of 0.24 uM/kg; format: functional, Canis lupus familiaris, Cardiac atrium; in short: as §2
Canis familiaris [11] = test: Atrial MAPD90 measured in canine 24-h Infarction model at an cumulative intravenous dose of 2.4 uM/kg; format: functional, Canis lupus familiaris, Cardiac atrium; in short: as §2
Canis familiaris [12] = test: Number of canine in which sustained ventricular tachycardia (SVT) was observed in PES-induced arrhythmias at an cumulative intravenous dose of 0.72 uM/kg; format: functional, Canis lupus familiaris, Cardiac ventricle
In short: (§3)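 Male mongrel dogs (16-22 kg) with LAD ligated in two stages, studied 24 h later. Programmed electrical stimulation at baseline and 15 min after each iv dose in saline (cumulative 0.24, 0.72, 2.4 µmol/kg). Saline controls then received a single 2.4 µmol/kg iv dose. Responses scored as NI (≤15 beats), NSVT (>15 beats, ends within 30 s), SVT (>30 s, needing pacing or cardioversion) or VF. A positive response was repeated.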

Canis familiaris [13] = test: Number of canine in which sustained ventricular tachycardia (SVT) was observed in PES-induced arrhythmias at an cumulative intravenous dose of 2.4 uM/kg; format: functional, Canis lupus familiaris, Cardiac ventricle; in short: as §3
Canis familiaris [14] = test: Number of canine in which ventricular fibrillation (VF) was observed in PES-induced arrhythmias at an cumulative intravenous dose of 0.72 uM/kg; format: functional, Canis lupus familiaris, Cardiac ventricle; in short: as §3
Canis familiaris [15] = test: Number of canine in which ventricular fibrillation (VF) was observed in PES-induced arrhythmias at an cumulative intravenous dose of 2.4 uM/kg; format: functional, Canis lupus familiaris, Cardiac ventricle; in short: as §3
Canis familiaris [16] = test: Idioventricular heart rate (IVR) measured in canine 24-h Infarction model at an cumulative intravenous dose of 0.24 uM/kg; format: functional, Canis lupus familiaris; in short: as §2
Canis familiaris [17] = test: Spontaneous arrhythmias measured in canine 24-h Infarction model at an cumulative intravenous dose of 2.4 uM/kg; format: functional, Canis lupus familiaris; in short: as §1
Canis familiaris [18] = test: Number of canine in which arrhythmias could not be induced at an cumulative intravenous dose of 0.24 uM/kg; format: functional, Canis lupus familiaris; in short: as §3
Canis familiaris [19] = test: Number of canine in which arrhythmias could not be induced at an single intravenous dose of 2.4 uM/kg; format: functional, Canis lupus familiaris; in short: as §3
Canis familiaris [20] = organism: Canis familiaris; test: Heart Rate measured in canine just after inducing atrial flutter (AFL) termination by the compound; format: functional, Canis lupus familiaris
Canis familiaris [21] = test: Heart Rate measured in canine just after inducing atrial flutter (AFL) termination by the compound at a dose of 0.24 umol/kg; format: functional, Canis lupus familiaris
Canis familiaris [22] = test: Heart Rate measured in canine just after inducing atrial flutter (AFL) termination by the compound at a dose of 0.6 umol/kg; format: functional, Canis lupus familiaris
Canis familiaris [23] = test: Ventricular effective refractory (VEPR) period measured in canine 24-h Infarction model at an cumulative intravenous dose of 0.72 uM/kg; format: functional, Canis lupus familiaris, Heart
In short: (§4)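 Male mongrel dogs (16-22 kg) with LAD permanently ligated in two stages, studied 24 h after ligation. Compound given in saline (6.0 µmol/mL) as sequential intravenous doses to reach cumulative 0.24, 0.72 and 2.4 µmol/kg. VERP and other measurements taken at baseline and 15 min after each dose. Saline-dosed dogs served as controls. Results are means ± SEM, paired t-test, p ≤ 0.05.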

Canis familiaris [24] = test: Ventricular effective refractory (VEPR) period measured in canine 24-h Infarction model at an cumulative intravenous dose of 2.4 uM/kg; format: functional, Canis lupus familiaris, Heart; in short: as §4
Canis familiaris [25] = test: Ventricular effective refractory period ([…]) measured in canine just after inducing atrial flutter (AFL) termination by the compound at a dose of 1.2 uM/kg; format: functional, Canis lupus familiaris, Heart
In short: (§5)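 Conscious dogs, loosely restrained in a sling, with exteriorized electrode leads, studied 2 weeks after instrumentation. AFL was induced and counted as sustained if it lasted 5 min. Compound in saline given intravenously every 5 min to cumulative 0.024-12.0 µmol/kg. VERP was measured at AFL termination and 3 min after each dose. Results are means ± SEM versus baseline, p ≤ 0.05.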

Canis familiaris [26] = test: Ventricular effective refractory period ([…]) measured in canine just after inducing atrial flutter (AFL) termination by the compound at a dose of 7.2 uM/kg; format: functional, Canis lupus familiaris, Heart; in short: as §5
Canis familiaris [27] = test: Number of canine in which sustained ventricular tachycardia (SVT) was observed in PES-induced arrhythmias at an cumulative intravenous dose of 0.24 uM/kg; format: functional, Canis lupus familiaris, Cardiac ventricle; in short: as §3
Canis familiaris [28] = test: Number of canine in which nonsustained ventricular tachycardia (NSVT) was observed in PES-induced arrhythmias at an single intravenous dose of 2.4 uM/kg; format: functional, Canis lupus familiaris, Cardiac ventricle; in short: as §3
Canis familiaris [29] = test: Ventricular MAPD90 measured in canine 24-h Infarction model at a single intravenous dose of 2.4 uM/kg; format: functional, Canis lupus familiaris, Heart; in short: as §1
Canis familiaris [30] = test: Ventricular MAPD90 measured in canine 24-h Infarction model at an cumulative intravenous dose of 0.72 uM/kg; format: functional, Canis lupus familiaris, Heart; in short: as §1
Canis familiaris [31] = test: Atrial effective refractory period (AEPR) measured in canine 24-h Infarction model at an cumulative intravenous dose of 0.72 uM/kg; format: functional, Canis lupus familiaris, Cardiac atrium; in short: as §2

Work on `CCN(CCCCCC(C)(C)F)CCC[C@H](O)c1ccc(NS(C)(=O)=O)cc1.O=C(O)/C=C/C(=O)O` yielded an AFLCl (Canis familiaris [1]) of 165 ms, an AERP (Canis familiaris [2]) of 166 ms and an AERP (Canis familiaris [3]) of 166 ms. It also gave a QT interval (Canis familiaris [4]) of 238 ms, a QT interval (Canis familiaris [5]) of 196 ms and a QT interval (Canis familiaris [6]) of 213 ms. It also gave an AERP (Canis familiaris [7]) of 160 ms, an HR (Canis familiaris [8]) of 127 beats min-1 and an HR (Canis familiaris [9]) of 135 beats min-1. For the same compound, the “Atrial MAPD90” value (Canis familiaris [10]) was 148 ms, the “Atrial MAPD90” value (Canis familiaris [11]) was 163 ms and the No. of canine (Canis familiaris [12]) was 2. The No. of canine (Canis familiaris [13]) was 0, the No. of canine (Canis familiaris [14]) was 0 and the No. of canine (Canis familiaris [15]) was 0. The IVR (Canis familiaris [16]) was 138 beats min-1, the PVCs (Canis familiaris [17]) was 73 number min-1 and the No. of canine (Canis familiaris [18]) was 8. For the same compound, the No. of canine (Canis familiaris [19]) was 7, the HR (Canis familiaris [20]) was 108 beats min-1 and the HR (Canis familiaris [21]) was 128 beats min-1. The HR (Canis familiaris [22]) was 111 beats min-1, the VERP (Canis familiaris [23]) was 170 ms and the VERP (Canis familiaris [24]) was 185 ms. For the same compound, the VERP (Canis familiaris [25]) was 144 ms, the VERP (Canis familiaris [26]) was 140 ms and the No. of canine (Canis familiaris [27]) was 1. The No. of canine (Canis familiaris [28]) was 0, the “Ventricular MAPD90” value (Canis familiaris [29]) was 201 ms and the “Ventricular MAPD90” value (Canis familiaris [30]) was 170 ms. It also gave an AERP (Canis familiaris [31]) of 166 ms.
